Measurements taken from ChEMBL document CHEMBL1955820, “Diazeniumdiolated carbamates: a novel class of nitric oxide donors” (Bioorg Med Chem, 2012).

Legend:
[1] = test system: U-937; assay: Prodrug activation in human U937 cells assessed as intracellular NO-release by measuring increase in fluorescence at 10 uM after 90 mins by DAF-FM diacetate-based fluorescence assay relative to control; format: cell-based; settings: u-937, 1.5 h
How it was run: (§1)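 U937 cells in RPMI 1640 with 10% fetal calf serum at 37 °C, 5% CO2. Probe loading used 2.5 µM DAF-FM diacetate in HBSS for 30 min. Cells were then spun down, rinsed and resuspended in fresh HBSS. Compound in DMSO was added at 10 µM final for 90 min, with DMSO as control. Fluorescence was read at ex 485/em 525 nm.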

[2] = test system: U-937; assay: Drug uptake in human U937 cells by DAF-FM diacetate-based fluorescence assay; format: ADME, cell-based; how it was run: as §1
[3] = Prodrug activation in human TERT immortalized BJ-5ta cells assessed as intracellular NO-release by measuring increase in fluorescence at 10 uM after 90 mins by DAF-FM diacetate-based fluorescence assay relative to control; format: cell-based; settings: htert-bj, 1.5 h
How it was run: (§2)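 BJ-5ta cells, grown in DMEM:199 medium (4:1) with 10% fetal calf serum, were loaded with 2.5 µM DAF-FM diacetate in HBSS for 30 min at 37 °C, 5% CO2, then rinsed into fresh HBSS. Compound in DMSO was added at 10 µM final for 90 min, with DMSO as control. Fluorescence was read at ex 485/em 525 nm. Mean of 16 independent experiments.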

[4] = Drug uptake in human TERT immortalized BJ-5ta cells by DAF-FM diacetate-based fluorescence assay; format: ADME, cell-based; settings: htert-bj; how it was run: as §2
[5] = Prodrug activation in PBS assessed as production of nitrous oxide per mol of prodrug by gas chromatography in presence of GSH; settings: buffer
How it was run: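 Glutathione-activated release in pH 7.4 buffer with 3.6–3.9 mM GSH and 50 µM DTPA, argon-sparged, at 37 °C. Prodrug was injected from a 10 mM DMSO stock. N2O was measured by GC with electron capture detection on a packed ShinCarbon column: 90 to 200 °C at 20 °C/min, He carrier 30 mL/min.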

Structure (SMILES) | fold change (FC) [1] | Drug uptake [2] | fold change (FC) [3] | Drug uptake [4] | Drug metabolism [5] [mol/mol]
CC(=O)OCO/N=[N+](\[O-])N(C(=O)OC(C)(C)C)C(C)C | 5.56 | Active | 7.29 | Active | 
CC(C)N(C(=O)OC(C)(C)C)/[N+]([O-])=N/Oc1ccc([N+](=O)[O-])cc1[N+](=O)[O-] | 10.5 | Active | 49.67 | Active | 0.02
CCOC(=O)N1CCN(/[N+]([O-])=N/Oc2ccc([N+](=O)[O-])cc2[N+](=O)[O-])CC1 | 2.64 |  | 5.48 |  | 
